Active and inactive are the calls of the source.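 Rule for the calls: active = growth-lowering compounds whose AC50 is at most ten times the top tested dose; inconclusive = flat curve with moderate signal loss, or a poor fit; inactive = the rest.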
Legend:
[1] = single-agent antifungal toxicity on Candida – CaCi-2 strain, Alamar Blue, dry powder, set 8, counter-screen for antifungal drug resistance project, dose response (AID 493157); details: C. albicans CaCi-2 growth without fluconazole, Alamar Blue, 48 h
Outline: (§1)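 System: C. albicans CaCi-2 resistant isolate, fluconazole omitted. Quantity: inoculum OD600 0.00015. Medium: defined RPMI medium, MOPS, glucose, uridine. Doses: pinned compound alone. Schedule: 48 h static growth, 37 °C, 2 h room-temperature dye. Signal: Alamar Blue fluorescence, 544/590 nm. Read-out: yeast growth via fluorescence.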

[2] = tested on: C. albicans CaCi-2 (fluconazole-resistant clinical isolate) growth without fluconazole, Alamar Blue, 48 h; test: as above
Outline: as §1

Which max activity ([1]; at 26 µM) does the source give for `COC(=O)Cn1nc(-c2ccccc2C)c2ccccc21` here?
Its max activity is 1.36% (inactive).

With `COc1ccc(-c2n[nH]c3ccccc23)cc1` as the compound, how does the max activity ([1]; at 6 µM) read?
Its max activity is -32.5% (inactive).

Which max activity ([1]; at 0.1 µM) does the source give for `COC(=O)Cn1nc(-c2ccccc2)c2ccc(C(F)(F)F)cc21` here?
The max activity was -34% (inactive).

For `COC(=O)Cn1nc(-c2ccccc2)c2ccccc21`, which max activity ([1]; at 12 µM) is on record?
Its max activity is 35.4% (inactive).

Which max activity ([1]; at 26 µM) does the source give for `COC(=O)Cn1nc(-c2ccc(C#N)cc2)c2ccccc21` here?
The max activity was -38.6% (inactive).

For `COC(=O)Cn1nc(-c2ccc(F)cc2)c2ccccc21`, which max activity ([1]; at 3 µM) is on record?
Its max activity is -27% (inactive).

Which max activity ([1]; at 1.6 µM) does the source give for `COC(=O)CCCn1nc(-c2ccccc2)c2ccccc21` here?
Its max activity is -17.6% (inactive).

For `CCN(CC)C(=O)Cn1c2ccc(F)cc2c2nc3n(c(=O)c21)CCS3`, which max activity ([1]; at 0.38 µM) is on record?
The max activity was -28.9% (inactive).

With `O=C(Cn1c2ccccc2c2ccncc21)N1CCCCC1` as the compound, how does the max activity ([1]; at 6 µM) read?
The max activity was -15.9% (inactive).

With `COC(=O)Cn1nc(-c2ccccc2)c2cccc(C(F)(F)F)c21` as the compound, how does the max activity ([1]; at 0.1 µM) read?
Its max activity is -21.2% (inactive).

For `COC(=O)Cn1ncc2ccccc21`, which max activity ([1]; at 26 µM) is on record?
The max activity was -25.4% (inactive).

Which max activity ([1]; at 0.8 µM) does the source give for `O=C(Cn1c2ccccc2c2nc3n(c(=O)c21)CCS3)N1CCOCC1` here?
Its max activity is -18.5% (inactive).

For `CC1CCN(C(=O)Cn2c3ccccc3c3nc4n(c(=O)c32)CCS4)CC1`, which max activity ([1]; at 12 µM) is on record?
The max activity was -29.8% (inactive).

Which max activity ([1]; at 0.1 µM) does the source give for `COC(=O)C(C)(C)n1nc(-c2ccccc2)c2ccccc21` here?
Its max activity is -31.3% (inactive).

With `O=C(O)Cn1nc(-c2ccccc2)c2ccccc21` as the compound, how does the max activity ([1]; at 6 µM) read?
The max activity was 18.6% (inactive).

For `O=C(Cn1c2ccccc2c2nc3n(c(=O)c21)CCS3)N1CCCC1`, which max activity ([1]; at 12 µM) is on record?
Its max activity is 17.2% (inactive).

With `O=C1OCCC1n1nc(-c2ccccc2)c2ccccc21` (centres undefined) as the compound, how does the max activity ([1]; at 0.195 µM) read?
The max activity was -31.5% (inactive).

With `COC(=O)Cn1c(-c2ccccc2)nc2ccccc21` as the compound, how does the max activity ([1]; at 6 µM) read?
The max activity was 19.2% (inactive).

With `CCN(CC)C(=O)Cn1c2ccccc2c2nc3n(c(=O)c21)CCS3` as the compound, how does the max activity ([1]; at 0.38 µM) read?
The max activity was -31.2% (inactive).

Which max activity ([1]; at 0.8 µM) does the source give for `COC(=O)Cn1nc(-c2cccc(F)c2)c2ccccc21` here?
Its max activity is -22.1% (inactive).

With `COC(=O)Cn1nc(I)c2ccccc21` as the compound, how does the max activity ([1]; at 1.6 µM) read?
Its max activity is -30.3% (inactive).

Which max activity ([1]; at 26 µM) does the source give for `O=C(Cn1c2ccc(F)cc2c2nc3n(c(=O)c21)CCS3)N1CCCCC1` here?
The max activity was 27.4% (inactive).

Which AC50 [2] does the source give for `O=C(Cn1nc(-c2ccccc2)c2ccccc21)OC1CCC1` here?
The AC50 was > 26 µM (inactive).

For `FC(F)(F)c1ccc(-c2n[nH]c3ccccc23)cc1`, which max activity ([1]; at 0.195 µM) is on record?
The max activity was -25.6% (inactive).

Which max activity ([1]; at 0.8 µM) does the source give for `CCC(=O)Cn1nc(-c2ccccc2)c2ccccc21` here?
Its max activity is -10.2% (inactive).

Which max activity ([1]; at 0.1 µM) does the source give for `O=C(Cn1c2ccccc2c2nc3n(c(=O)c21)CCS3)N1CCCCC1` here?
Its max activity is -24.6% (inactive).

For `O=C(Cn1c2ccc(F)cc2c2nc3n(c(=O)c21)CCS3)N1CCCCCC1`, which max activity ([1]; at 26 µM) is on record?
Its max activity is 13.5% (inactive).

Which max activity ([1]; at 26 µM) does the source give for `CCCCn1nc(-c2ccccc2)c2ccccc21` here?
The max activity was 28% (inactive).

For `O=C(Cn1c2ccc(F)cc2c2nc3n(c(=O)c21)CCS3)N1CCCC1`, which max activity ([1]; at 0.1 µM) is on record?
Its max activity is -25.8% (inactive).
